Assay outcomes deposited in PubChem BioAssay by several laboratories.
bCat nuc transl = modulators of beta-catenin nuclear translocation, primary screen, imaging, HeLa cells, immunofluorescence, high-content; hit rate 0.3% among 190,000; nuclear translocation activity, % at 5 µM;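 active means nuclear translocation activity above 50% at 5 µM, with a well cell count of 50 or more; inconclusive means wells under 50 cells across six images, flagged as toxic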;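 further: per-cell ratio of nuclear to cytoplasmic median beta-catenin stain intensity; plate controls were DMSO negative control for no effect and GSK-3 inhibitor IX positive control for full effect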
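Test system: HeLa cells, endogenous beta-catenin; Compound: single 5 µM dose plus 0.02–20 µM confirmation series; Times: compound exposure 24 h at 37°C; Signal: fluorescence imaging of beta-catenin antibody stain plus DAPI; Read-out: % activation, nuclear-to-cytoplasmic median beta-catenin signal ratio per cell.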
MT stabilize HCS = microtubule stabilizers in HeLa cells, primary screen, imaging, high-content imaging. HeLa tubulin immunostaining HCS, 24 h; share of cells brighter than vehicle mean+2SD. % tubulin-high responders, % at 10 µM. hit rate 0.83% among 200,000. AID 2205, 2009;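 active means plate Z-score above 3 for both tubulin-high and condensed-nucleus cell shares, with cell loss under 80%, at 10 µM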;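 further: anti alpha tubulin signal scored within the nucleus-defined area of each cell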
ROMK primary = ROMK potassium channel modulators, primary screen, cell-based, thallium flux, MLSMR library; ATP-sensitive inward rectifier potassium channel 1 (Homo sapiens), P48048; Tet-inducible ROMK, thallium flux fluorescence; actives lie on both sides; B-score at 10 µM; hit rate 2% among 130,000; AID 1918, 2009;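 active means signal ratio slope over the read window, or its plate-corrected B-score, at least 3 SD from the plate mean, either direction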;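 further: B-score of the F/F0 ratio slope over 7 to 12 s after thallium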
Target sequence (P48048 whole entry, looked up): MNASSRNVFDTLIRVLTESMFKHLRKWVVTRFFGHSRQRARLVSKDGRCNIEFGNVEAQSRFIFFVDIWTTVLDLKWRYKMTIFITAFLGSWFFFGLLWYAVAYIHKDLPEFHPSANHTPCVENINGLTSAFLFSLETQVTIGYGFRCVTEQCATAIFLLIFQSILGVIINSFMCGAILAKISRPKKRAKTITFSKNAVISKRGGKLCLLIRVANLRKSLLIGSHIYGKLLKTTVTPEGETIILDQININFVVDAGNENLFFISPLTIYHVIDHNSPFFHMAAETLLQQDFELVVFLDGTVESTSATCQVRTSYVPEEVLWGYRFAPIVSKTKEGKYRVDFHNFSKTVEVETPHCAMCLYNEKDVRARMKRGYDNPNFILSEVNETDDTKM
DTT redox prof = compounds producing H2O2 with reducing agent – biochemical, NIH compound library profiling, artefact control for MLSCN library redox annotation, primary screen. DTT-dependent redox cycling H2O2, phenol red/HRP absorbance; 100% = 100 µM peroxide control, 0% = buffer. activation, % at 10 µM. hit rate 0.03% among 200,000;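 active means activation of at least 50% relative to the plate's high and low controls in the primary single-dose screen; inactive means activation below 50%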;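 further: compound incubated with DTT at 0.8 mM final as the reducing agent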
KCC2 mod = KCC2 cotransporter modulators, thallium flux, primary screen, cell-based, HEK293 KCC2, FluoZin-2 fluorescence, MLSMR | KCC2 cells, thallium flux FluoZin-2 fluorescence | B-score of Tl+ flux slope (higher = more flux/activation; lower = inhibition) at 10 µM | Solute carrier family 12 member 5 (Homo sapiens), Q9H2X9 | AID 1456, 2008 | hit rate 2.2% among 190,000;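 active means thallium flux slope and its plate-corrected score both differing from the plate sample mean at a set confidence after two filtering rounds, in either direction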;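 further: slope of fluorescence scaled to starting intensity during 10 to 20 s after thallium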
KCC2 secondary = KCC2 modulators in sodium-free buffer, confirmation, cell-based, HEK293 KCC2, thallium flux, secondary assay | FluoZin2 fluorescence; stronger effect = higher value | shares compounds with KCC2 mod | hit rate 15% among 3,700 | normalised thallium flux (F/F0 slope) at 10 µM;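 active means thallium flux slope above the same plate's solvent-only control mean plus 3 SD; inconclusive means the two replicate wells disagree; inactive means no significant difference from solvent-only control wells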
KCC2 bumet counter = thallium flux persisting under bumetanide in KCC2 cells, confirmation, counter-screen for KCC2 modulator project, cell-based, HEK293 KCC2, FluoZin2, secondary assay 3; shares compounds with KCC2 mod; normalized thallium flux at 10 µM; HEK293-KCC2 + bumetanide/ouabain; stronger effect = higher value; AID 1714, 2009; hit rate 49% among 3,700;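 active means thallium entry rate above the same plate's blocked-transporter control wells by more than 3 SD; inconclusive means the two repeat wells disagree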;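 further: raw slope of fluorescence over initial fluorescence between 10 and 20 s after thallium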
KCC2 sec2 = KCC2 modulators without ouabain present, confirmation, cell-based, HEK293 KCC2, thallium flux, FluoZin2, secondary assay 2 | shares compounds with KCC2 mod | thallium flux FluoZin2 fluorescence; actives lie on both sides; F/F0 rise rate, 10–20 s post-thallium | normalized thallium flux at 10 µM | hit rate 23% among 3,700;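 active means thallium flux slope more than 3 SD above or below the plate's solvent-only control mean, mostly below; inconclusive means the two repeat wells disagreed; inactive means no significant shift from solvent-only controls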;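 further: raw slope with 0.1% DMSO as baseline and bumetanide as block control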
HEK293 Tl flux = thallium flux modulation in parental HEK cells, confirmation, counter-screen for KCC2 modulator project, cell-based, counterscreen 1 | shares compounds with KCC2 mod | HEK293 parental cells, thallium flux FluoZin2, ouabain; baseline-ratio fluorescence slope, 10–20 s after thallium | thallium flux rate (normalised fluorescence) at 10 µM | hit rate 46% among 3,700;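 active means thallium flux rate significantly above the same plate's solvent-only control wells, beyond their mean plus 3 SD; inconclusive means the two replicate wells gave conflicting results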
KCC2 ouabain = KCC2 inhibitors and activators, ouabain retest, confirmation, HEK-KCC2 cells; shares compounds with KCC2 mod; HEK293-KCC2, thallium flux FluoZin2 fluorescence; bidirectional: low = inhibitor, high = activator; raw Tl+ flux slope (below DMSO = inhibition, above = activation) at 10 µM; hit rate 48% among 3,700;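 active means thallium flux slope beyond 3 SD from same-plate DMSO control mean in most replicates, usually higher, sometimes lower; inconclusive means repeat tests gave conflicting results; inactive means no significant difference from controls in most replicates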;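 further: slope of initial-normalized fluorescence between seconds 10 and 20 after thallium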
HEK293 Tl flux2 = native HEK Tl+ uptake effects, second counter-screen – HEK cells, counterscreen 2, counter-screen for KCC2 modulator project, confirmation | shares compounds with KCC2 mod | HEK293 parental, thallium flux FluoZin-2 fluorescence slope | thallium flux slope at 10 µM | hit rate 33% among 3,700 | AID 1718, 2009;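 active means thallium flux slope above the same plate's solvent-control mean plus 3 SD in both duplicate wells; inconclusive means duplicate wells that disagreed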;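 further: run without ouabain in cells lacking the KCC2 cotransporter; slope of fluorescence scaled to its starting value between 10 and 20 s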
Active calls of the source: *; ? = inconclusive; · = no result shown. Shown are actives, neighbours in structure and some others; about 3.7% of the full set was active somewhere.

SMILES | bCat nuc transl | MT stabilize HCS | ROMK primary | DTT redox prof | KCC2 mod | KCC2 secondary | KCC2 bumet counter | KCC2 sec2 | HEK293 Tl flux | KCC2 ouabain | HEK293 Tl flux2
CCOC(=O)C1=C(C)OC(N)=C(C#N)C1c1cc(OC)c2c(c1)OCO2 (stereo not drawn) | -2.6 | 5.9 | · | 1.4 | -1.63 | · | · | · | · | · | ·
O=C(CSc1nnc(-c2ccc3c(c2)OCO3)o1)Nc1ncc(C(F)(F)F)cc1Cl | -0.1 | 2.7 | 0.234 | 0.4 | 27.4* | 0.0163* | 0.0422* | 0.0343 | ? | 0.0446* | ?
Cn1c(Sc2ccc(C(F)(F)F)cc2[N+](=O)[O-])nnc1-c1ccccc1 | 2.4 | 2.8 | -1.02 | -12.8 | -5.35* | 0.00758 | 0.00633 | 0.0341 | 0.00446 | 0.0187 | 0.0112
COc1ccc(Cn2nnnc2C(CC(C)C)N2CCN(c3ccccc3)CC2)cc1 (stereo not drawn) | -5.8 | 3.2 | 0.247 | -0.1 | · | 0.00877 | 0.00413 | 0.033 | 0.00669 | 0.0183 | 0.011
C/C(=N\NC(=O)c1ccccc1O)C1C(=O)c2ccccc2C1=O | · | 2.1 | 1.02 | 0.2 | -3.84* | 0.00688 | 0.00548 | 0.0291 | ? | 0.0151* | 0.00896
CCC(c1nnnn1Cc1cccs1)N1CCN(C2CCCC2)CC1 (stereo not drawn) | -8.3 | 1.7 | · | 1.8 | 0.242 | · | · | · | · | · | ·
Cn1nc(Cc2n[nH]c(=S)n2C)c2ccccc2c1=O | -0.2 | · | -0.0499 | · | -0.344 | · | · | · | · | · | ·
CSc1nc(C)cc(Oc2ccc(OCCOc3ccccc3)nn2)n1 | 0.1 | 3.0 | · | -2.8 | -5.9* | 0.00805 | 0.00571 | 0.0295 | 0.00645 | 0.0161* | 0.00981
COc1cc(/C=C(\C#N)c2nc3ccccc3s2)cc([N+](=O)[O-])c1O | -3.0 | 3.3 | 0.629 | 0.0 | -1.83 | · | · | · | · | · | ·
CCn1c(O)c(N=N)c2ccccc21 | -1.7 | 2.0 | -0.358 | -0.2 | 0.286 | · | · | · | · | · | ·
CCC1(c2ccccc2)NC(=S)N(c2ccc(C)cc2)N1 (stereo not drawn) | · | 4.8 | 0.646 | -2.0 | 77.5* | 0.0306* | 0.0999* | 0.0728* | 0.093* | 0.092* | 0.0906*
CC(C)COC(=S)Nc1ccccc1 | · | 3.0 | · | -10.0 | 9.3* | 0.00562 | 0.0101* | 0.0311 | 0.0101* | ? | ?
CC1CCCN(C(=S)NC2CCCC2)C1 (stereo not drawn) | -1.5 | 3.3 | 0.402 | -0.5 | 0.821 | · | · | · | · | · | ·
O=C(N/N=C/c1cc2ccccc2[nH]1)c1ccccc1Cl | 0.6 | · | · | · | -0.544 | · | · | · | · | · | ·
CCc1cc2c(SCC(=O)C(C#N)=C3N(C)c4ccccc4N3C)ncnc2s1 | 1.3 | 2.0 | -1.2 | 0.1 | · | 0.00795 | 0.0095* | 0.0297 | 0.00702 | 0.0148 | 0.0098
COc1cccc(C2Oc3ccccc3C3CC(c4cccs4)=NN32)c1 (stereo not drawn) | 2.1 | · | · | · | 6.5* | 0.0172 | 0.0192* | 0.0319 | 0.0128* | 0.0199 | 0.0159*
CC(NS(=O)(=O)/C=C/c1ccccc1)c1ccccc1 (stereo not drawn) | -0.6 | 3.2 | -0.295 | -2.2 | -1.55 | · | · | · | · | · | ·
N=c1sccn1CC(=O)Nc1ccc([N+](=O)[O-])cc1Cl | -0.9 | · | · | · | -0.416 | · | · | · | · | · | ·
CC(C)Cc1cc(C(=O)Nc2sc3c(c2C#N)CCCC3)no1 | -4.7 | 5.8 | · | -2.2 | 4.07* | 0.0123 | 0.0188* | 0.0367 | ? | ? | ?
COc1cc(C#N)c(NC(=O)CN2CCN(CCO)CC2)cc1OC | -0.8 | 3.3 | 0.0515 | -1.9 | -0.767 | · | · | · | · | · | ·
O=[N+]([O-])c1cccc(-c2cn(-c3ccccc3)c(=S)[nH]2)c1 | -1.0 | 2.2 | 0.514 | 0.6 | 15.6* | 0.014* | 0.0365* | 0.038 | 0.0206* | ? | 0.0135*
CC(=O)c1c(C(C)=O)c(C)n(C(c2ccccc2)c2ccccc2)c1C | -5.4 | 1.8 | · | -0.6 | 0.223 | · | · | · | · | · | ·
COc1ccccc1OCCn1c(=O)oc2ccc(C)cc21 | 2.3 | 3.9 | -0.53 | 0.9 | 0.0964 | · | · | · | · | · | ·
C=CCn1c2ccccc2c2nnc(SC(CC)C(=O)Nc3sc4c(c3C#N)CCCC4)nc21 (stereo not drawn) | 1.2 | 4.1 | 0.978 | 0.0 | 0.32 | · | · | · | · | · | ·
O=c1c2c(-c3cccs3)csc2[nH]c(=S)n1-c1ccccc1 | 0.5 | 2.4 | · | 3.1 | 2.4 | · | · | · | · | · | ·
SMILES | bCat nuc transl | MT stabilize HCS | ROMK primary | DTT redox prof | KCC2 mod | KCC2 secondary | KCC2 bumet counter | KCC2 sec2 | HEK293 Tl flux | KCC2 ouabain | HEK293 Tl flux2
Cc1c(NC(=O)c2ccc(S(=O)(=O)N3CCOCC3)cc2)c(=O)n(-c2ccccc2)n1C | 1.4 | · | · | · | 1.8 | · | · | · | · | · | ·
CCOC(=O)N1CCC(NC(=O)Cn2ncc3ccccc32)CC1 | · | 1.8 | · | -0.2 | 0.0235 | · | · | · | · | · | ·
CCc1ccc(-c2nc(CN3CCC(C(=O)N4CCN(c5ccccn5)CC4)CC3)c(C)o2)cc1 | 1.8 | 2.4 | -0.547 | 1.1 | 0.0547 | · | · | · | · | · | ·
CC(C)CN(C(=O)c1cc2ccccc2o1)c1c(N)n(CC(C)C)c(=O)[nH]c1=O | -1.6 | 4.6 | · | -0.4 | -0.677 | · | · | · | · | · | ·
O=C(O)CCNc1cc2ccccc2cc1C(=O)O | -4.5 | 3.3 | · | -0.7 | 5.55* | 0.00629 | 0.0048 | 0.0312 | 0.00754 | 0.0199 | 0.0107
C/C(=N\NC(=S)Nc1ccccc1)C1Cc2ccccc2C(=O)O1 (stereo not drawn) | 0.0 | · | 0.61 | · | 6.6* | 0.00705 | 0.0105* | 0.0327 | 0.0113* | 0.0225 | 0.0126*
COC(=O)C1CCN(Cc2cn(-c3ccccc3)nc2-c2ccc3c(c2)OCO3)CC1 | -1.4 | 2.3 | -0.788 | -0.8 | -5.83* | 0.00988 | 0.00585 | 0.0328 | 0.00796 | 0.0218 | 0.0105
